Source: ChEMBL document CHEMBL1154664, “From serendipity to rational antituberculosis drug discovery of mefloquine-isoxazole carboxylic acid esters” (J Med Chem, 2009)
Values after ≈ are worked out from the molar mass of the structure shown.

Experiments:
[1] = test system: Mycobacterium tuberculosis; assay: Antitubercular activity against Mycobacterium tuberculosis H37Rv at pH 6.8 by Alamar blue susceptibility assay; assay type: functional
Method in brief: (§1)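 Replicating M. tuberculosis H37Rv cultures; MIC by microplate Alamar Blue assay (MABA) at pH 6.8, run as previously described.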

[2] = test system: Mycobacterium tuberculosis; assay: Antitubercular activity against Mycobacterium tuberculosis H37Rv by low oxygen recovery assay; assay type: functional
Method in brief: (§2)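 Nonreplicating M. tuberculosis H37Rv cultures; MIC determined by low oxygen recovery assay (LORA), run as previously described.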

Vero = assay: Cytotoxicity against african green monkey Vero cells after 72 hrs; assay type: cell-based; conditions: Chlorocebus sabaeus
Method in brief: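 VERO green monkey kidney cells exposed to compound for 72 h.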

[3] = Selectivity index, ratio of IC50 for Vero cells to IC50 for Mycobacterium tuberculosis H37Rv by Alamar blue susceptibility assay; assay type: toxicity, cell-based; conditions: monkey, read-out: Ratio IC50
[4] = Selectivity index, ratio of IC50 for Vero cells to IC50 for Mycobacterium tuberculosis H37Rv by low oxygen recovery assay; assay type: toxicity, cell-based; conditions: monkey, read-out: Ratio IC50
[5] = Half life in BALB/c mouse at 400 mg/kg, po; assay type: ADME, organism-based; design: dose 400 mg/kg, route oral; conditions: in vivo
Method in brief: (§3)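 Female BALB/c mice (20-22 g), groups of twelve, single oral 400 mg/kg dose as a 20 mg/mL suspension in 0.5% carboxymethyl cellulose. Retro-orbital blood at 0, 15, 30, 45, 90 and 120 min. Plasma obtained by centrifugation, then precipitated with three volumes of acetonitrile containing internal standard. Parent and metabolites quantified by LC-MS-MS using positive electrospray and selected reaction monitoring.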

[6] = Cmax in BALB/c mouse at 400 mg/kg, po; assay type: ADME, organism-based; design: dose 400 mg/kg, route oral; conditions: in vivo; method in brief: as §3
[7] = AUC in BALB/c mouse at 400 mg/kg, po; assay type: ADME, organism-based; design: dose 400 mg/kg, route oral; conditions: plasma; method in brief: as §3
Mus musculus [8] = assay: Cmax in BALB/c mouse assessed as 2,8-bis(trifluoromethyl)quinol in-4-ol at 400 mg/kg, po; assay type: ADME, organism-based; design: dose 400 mg/kg, route oral; conditions: in vivo; method in brief: as §3
Mus musculus [9] = assay: Tmax in BALB/c mouse assessed as 2,8-bis(trifluoromethyl)quinol in-4-ol at 400 mg/kg, po; assay type: ADME, organism-based; design: dose 400 mg/kg, route oral; conditions: in vivo; method in brief: as §3
Mus musculus [10] = assay: Plasma concentration in BALB/c mouse assessed as 5-((2,8-bis(trifluoromethyl)qu inolin-4-yloxy)methyl)isoxazole-3-carboxylic acid at 400 mg/kg, po after 3 hrs; assay type: ADME, organism-based; design: dose 400 mg/kg, route oral; conditions: in vivo
Mus musculus [11] = assay: Plasma concentration in BALB/c mouse assessed as 5-((2,8-bis(trifluoromethyl)qu inolin-4-yloxy)methyl)isoxazole-3-carboxylic acid at 400 mg/kg, po after 30 mins; assay type: ADME, organism-based; design: dose 400 mg/kg, route oral; conditions: in vivo, 0.5 h; method in brief: as §3
Mus musculus [12] = assay: Plasma concentration in BALB/c mouse assessed as 5-((2,8-bis(trifluoromethyl)qu inolin-4-yloxy)methyl)isoxazole-3-carboxylic acid at 400 mg/kg, po after 90 mins; assay type: ADME, organism-based; design: dose 400 mg/kg, route oral; conditions: in vivo, 1.5 h; method in brief: as §3
[13] = test system: Mycobacterium tuberculosis; assay: Antitubercular activity against replicating Mycobacterium tuberculosis; assay type: functional; method in brief: as §1
[14] = test system: Mycobacterium tuberculosis; assay: Antitubercular activity against non replicating Mycobacterium tuberculosis; assay type: functional; method in brief: as §2
[15] = test system: Mycobacterium tuberculosis; assay: Antitubercular activity against Mycobacterium tuberculosis infected in macrophages assessed as reduction in colony forming unit; assay type: functional
Mus musculus [16] = assay: Cmax in BALB/c mouse assessed as E-Ethyl 5-[2-(4-quinolinyl)eth enyl]-3-isoxazolecarboxylate at 400 mg/kg, po; assay type: ADME, organism-based; design: dose 400 mg/kg, route oral; conditions: in vivo; method in brief: as §3

Compound	MIC [1] [µM]	MIC [2] [µM]	IC50 (Vero) [µM]	selectivity ratio [3]	selectivity ratio [4]	other results
CCOC(=O)c1cc(COc2cc(C(F)(F)F)nc3c(C(F)(F)F)cccc23)on1	0.9 (≈ 0.391 µg/mL)	12.2 (≈ 5.3 µg/mL)	> 128	> 144	> 10.5	half-life [5]: 1.6 h; Cmax [6]: 1 µM; AUC [7]: 2.2 µM·h; Cmax (Mus musculus [8]): 2710 ng/mL; Tmax (Mus musculus [9]): 0.5 h; Cp (Mus musculus [10]): 100 ng/mL; Cp (Mus musculus [11]): 400 ng/mL; Cp (Mus musculus [12]): 26 ng/mL; MIC [13]: 0.9 µM (≈ 0.391 µg/mL); MIC [14]: 12.2 µM (≈ 5.3 µg/mL); EC90 [15]: 4.1 µM; Cmax (Mus musculus [16]): 30 ng/mL
CCOC(=O)c1cc(C(C)(C)Oc2cc(C(F)(F)F)nc3c(C(F)(F)F)cccc23)on1	6.8 (≈ 3.14 µg/mL)	22.1 (≈ 10.2 µg/mL)	23	0.6	1	
CCOC(=O)c1cc(CCc2cc(C(F)(F)F)nc3c(C(F)(F)F)cccc23)on1	5.7 (≈ 2.46 µg/mL)	12.6 (≈ 5.45 µg/mL)	> 128	> 22.5	> 10.2	
CCOC(=O)c1cc(/C=C\c2ccnc3ccccc23)on1	0.6 (≈ 0.177 µg/mL)	3 (≈ 0.883 µg/mL)	> 128	> 213	> 42.7	
CCOC(=O)c1cc(/C=C\c2cc(C(F)(F)F)nc3ccc(C(F)(F)F)cc23)on1			> 128			
CCOC(=O)c1cc(/C=C/c2ccnc3ccccc23)on1	0.2 (≈ 0.0589 µg/mL)	2.6 (≈ 0.765 µg/mL)	> 128	> 640	> 49.2	half-life [5]: 1.9 h; Cmax [6]: 61.7 µM; AUC [7]: 156 µM·h
CCOC(=O)c1cc(C(=O)Nc2cc(C(F)(F)F)nc3c(C(F)(F)F)cccc23)on1	29.5 (≈ 13.2 µg/mL)	> 128	> 128	> 4.3		
CCOC(=O)c1cc(/C=C/c2cc(C(F)(F)F)nc3c(C(F)(F)F)cccc23)on1	2.7 (≈ 1.16 µg/mL)	38.9 (≈ 16.7 µg/mL)	> 128	> 47.5	> 3.3	
CCOC(=O)c1cc(C(Oc2cc(C(F)(F)F)nc3c(C(F)(F)F)cccc23)c2ccccc2)on1 (stereo not drawn)	> 128	> 128	> 128			
O=C(O)c1cc(/C=C/c2ccnc3ccccc23)on1			> 128			
CCOC(=O)c1cc(C(C)Oc2cc(C(F)(F)F)nc3c(C(F)(F)F)cccc23)on1 (stereo not drawn)	4.2 (≈ 1.88 µg/mL)	20.7 (≈ 9.28 µg/mL)	> 128	> 30.5	> 6.2	
CCOC(=O)c1cc(CCc2ccnc3ccccc23)on1	2.7 (≈ 0.8 µg/mL)	22.5 (≈ 6.67 µg/mL)	> 128	> 47.5	> 5.7	
CCOC(=O)c1cc(/C=C\c2ccnc3ccc(OC)cc23)on1	1.6 (≈ 0.519 µg/mL)	2 (≈ 0.649 µg/mL)	> 128	> 80	> 64	
CCOC(=O)c1cc(/C=C/c2ccnc3ccc(OC)cc23)on1	0.4 (≈ 0.13 µg/mL)	1.1 (≈ 0.357 µg/mL)	> 128	> 320	> 116	
CCOC(=O)c1cc(/C=C/c2ccc3ncccc3c2)on1	0.9 (≈ 0.265 µg/mL)	9.3 (≈ 2.74 µg/mL)	> 128	> 142	> 13.8	
CCOC(=O)c1cc(-c2cc(C(F)(F)F)nc3c(C(F)(F)F)cccc23)on1	16.5 (≈ 6.67 µg/mL)	48.1 (≈ 19.4 µg/mL)	> 128	> 7.8	> 2.7	
CCCCC(Oc1cc(C(F)(F)F)nc2c(C(F)(F)F)cccc12)c1cc(C(=O)OCC)no1 (stereo not drawn)	116 (≈ 56.8 µg/mL)	11.9 (≈ 5.84 µg/mL)	42.7	0.3	3.6	
CCOC(=O)c1cc(/C=C\c2ccc3ncccc3c2)on1	1.3 (≈ 0.383 µg/mL)	12.4 (≈ 3.65 µg/mL)	> 128	> 98.4	> 10.3	
OC(c1cc(C(F)(F)F)nc2c(C(F)(F)F)cccc12)C1CCCCN1 (stereo not drawn) [MEFLOQUINE]	13 (≈ 4.92 µg/mL)	7 (≈ 2.65 µg/mL)	11	0.9	1.6	
CO[C@H]1/C=C/O[C@@]2(C)Oc3c(C)c(O)c4c(O)c(c(/C=N/N5CCN(C)CC5)c(O)c4c3C2=O)NC(=O)/C(C)=C\C=C\[C@H](C)[C@H](O)[C@@H](C)[C@@H](O)[C@@H](C)[C@H](OC(C)=O)[C@@H]1C [RIFAMPIN]	0.1 (≈ 0.0823 µg/mL)	2 (≈ 1.65 µg/mL)		1220	61	
